What was measured:
Human gammaherpesvirus 4 [1] = test: (§1) Effective concentration of compound against Epstein Barr virus was determined; format: functional
Method in brief: (§2)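 Log-phase H1 cells seeded at 2 × 10^5 cells/well, exposed to a range of concentrations at 37 °C for 5 days. EBV DNA was measured by slot blot of freeze-thaw lysates in 10 mM Tris-HCl pH 7.5 with RNase A (50 μg/mL final, 55 °C, 2 h), probed with EBV EcoRI fragment, then reprobed with Alu. The EBV/Alu ratio was compared with untreated cells.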

[2] = Cytotoxicity on human P3HR1 derived H1 cells; format: functional; settings: read-out: ID50 (the source's name)
Method in brief: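 H1 cells seeded at 2 × 10^5 cells/well with various compound concentrations for 3 days, then counted. ID50 is the dose giving a 50% drop in cell number versus the untreated control. Medium was RPMI 1640 with 10% dialyzed FBS, 37 °C, 5% CO2.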

[3] = Toxicity of compound was determined as decrease in mt-DNAcontent in human P3HR1 derived H1 cells; format: cell-based
Method in brief: (§3)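 H1 cells (high-yield EBV producers derived from P3HR1), kept in log growth for 2 days, seeded at 2 × 10^5 cells/well with or without compound at various concentrations, 37 °C for 5 days. Lysed by freeze-thaw, RNase A treated, slot-blotted, then hybridized with a mitochondrial DNA probe after the Alu probe was stripped. mtDNA content compared with untreated cells.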

Human gammaherpesvirus 4 [4] = test: as §1; format: functional, organism-based; method in brief: as §2
[5] = Selective Index from ID50 to that of EC90
[6] = Selective Index (ID50/EC90)
[7] = Compound was tested for cytotoxicity against mt-DNA; method in brief: as §3

| SMILES | EC50 (Human gammaherpesvirus 4 [4]; human gammaherpesvirus 4) | EC90 (Human gammaherpesvirus 4 [1]) | Toxicity [3] | IC50 ([2]; Homo sapiens, H1) | other results |
| --- | --- | --- | --- | --- | --- |
| O=c1[nH]c(=O)n(C2COC(CO)O2)cc1I (stereo in doubt; 17) [listing 1 of 2 here] |  | 0.16 µM | > 50 µM |  | IC50 [2]: > 1000 µM; EC50 (Human gammaherpesvirus 4 [4]): 0.033 µM |
| O=c1[nH]c(=O)n(C2COC(CO)O2)cc1I (stereo in doubt; 17) [listing 2 of 2 here] |  |  |  |  | Selectivity index [5]: > 6250 |
| O=c1[nH]c(=O)n(C2COC(CO)O2)cc1C(F)(F)F (stereo not given) | 4 µM |  |  | > 100 µM |  |
| O=c1[nH]c(=O)n([C@H]2CO[C@@H](CO)O2)cc1Br | 0.19 µM | 0.48 µM |  | > 1000 µM | Selectivity index [6]: > 2080; Toxicity [7]: > 50 µM |
| O=c1[nH]c(=O)n(C2COC(CO)O2)cc1I (stereo in doubt) |  |  |  |  | IC50 [2]: 18 µM; EC50 (Human gammaherpesvirus 4 [4]): 7.6 µM |

More lines, main results first:

| EC50 (Human gammaherpesvirus 4 [4]; human gammaherpesvirus 4) | SMILES | EC90 (Human gammaherpesvirus 4 [1]) | Toxicity [3] | IC50 ([2]; Homo sapiens, H1) | other results |
| --- | --- | --- | --- | --- | --- |
| 5 µM | Nc1nc2c(ncn2COC(CO)CO)c(=O)[nH]1 [GANCICLOVIR] |  |  | 75 µM |  |
| 50 µM | O=c1[nH]c(=O)n([C@H]2CO[C@@H](CO)O2)cc1F |  | > 50 µM | > 100 µM |  |
| > 50 µM | O=c1ccn([C@H]2CO[C@@H](CO)O2)c(=O)[nH]1 |  |  |  |  |
| 0.6 µM | O=c1[nH]c(=O)n(C2COC(CO)O2)cc1Cl (stereo not given) | 1.37 µM | > 50 µM | > 100 µM | Selectivity index [5]: > 72 |
